Assay [1] deals with DNA topoisomerase 2-alpha (Homo sapiens) (UniProt P11388). Briefly: Inhibition of recombinant human DNA topoisomerase 2alpha assessed as relaxation of supercoiled DNA pBR322 at 100 uM after 30 mins using ethidium bromide staining by agarose gel electrophoresis. The gist of the method:
(§1)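 The reaction held 200 ng supercoiled pBR322 with 1 unit human topo IIα, with or without compound, for 30 min at 30 °C. Buffer was 10 mM Tris-HCl pH 7.9, 50 mM NaCl, 5 mM MgCl2, 1 mM EDTA, 1 mM ATP and BSA. EDTA was added to stop it. Products ran on 1% agarose in TAE at 25 V for 4 h, were stained with ethidium bromide, and supercoiled DNA was quantitated under UV.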

Assay [2] shares this target. Briefly: Inhibition of recombinant human DNA topoisomerase 2alpha assessed as relaxation of supercoiled DNA pBR322 at 20 uM after 30 mins using ethidium bromide staining by agarose gel electrophoresis. The gist of the method:
as §1

The next assay has as its system HEK293. Briefly: Cytotoxicity against HEK293 cells after 4 days by CCK-8 assay. The assay is classed as cell-based. The note with it: Homo sapiens, HEK293, 96 h. The gist of the method:
(§2)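 Cells were seeded at 2–4 × 10^4 per well and grown overnight in medium with 10% FBS at 37 °C under 5% CO2. On day 2, after 4 h FBS starvation, the medium was replaced with medium holding graded compound concentrations. On day 4, CCK-8 was added for 4 h and A450 was read. IC50 came from a four-parameter logistic fit; three experiments run in triplicate.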
Background: Tetrazolium dyes change colour on reduction, which living cells bring about.

The target in assay [3] is T1, DNA topoisomerase 1 (Homo sapiens) (UniProt P11387).
T1 sequence (whole entry): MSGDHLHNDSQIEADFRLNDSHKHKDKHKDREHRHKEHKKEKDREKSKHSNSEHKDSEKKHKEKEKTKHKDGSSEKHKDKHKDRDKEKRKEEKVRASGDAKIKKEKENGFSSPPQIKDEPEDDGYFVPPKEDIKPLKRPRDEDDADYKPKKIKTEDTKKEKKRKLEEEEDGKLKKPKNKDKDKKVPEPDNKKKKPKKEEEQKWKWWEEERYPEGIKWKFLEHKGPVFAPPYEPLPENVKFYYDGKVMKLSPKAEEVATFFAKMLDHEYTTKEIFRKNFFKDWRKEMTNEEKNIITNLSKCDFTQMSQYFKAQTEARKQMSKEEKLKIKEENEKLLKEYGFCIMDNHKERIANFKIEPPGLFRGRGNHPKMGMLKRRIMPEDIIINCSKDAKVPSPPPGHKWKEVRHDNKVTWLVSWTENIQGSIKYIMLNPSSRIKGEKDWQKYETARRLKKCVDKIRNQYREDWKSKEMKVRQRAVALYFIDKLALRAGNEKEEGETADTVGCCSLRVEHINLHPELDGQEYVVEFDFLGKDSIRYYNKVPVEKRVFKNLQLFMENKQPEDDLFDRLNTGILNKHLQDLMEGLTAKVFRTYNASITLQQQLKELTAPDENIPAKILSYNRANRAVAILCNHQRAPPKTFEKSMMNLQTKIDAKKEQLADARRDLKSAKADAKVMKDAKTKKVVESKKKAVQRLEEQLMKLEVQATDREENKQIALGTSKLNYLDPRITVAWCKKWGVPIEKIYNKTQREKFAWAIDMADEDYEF
As to the kind of experiment: Inhibition of recombinant human DNA topoisomerase 1 assessed as relaxation of supercoiled DNA pBR322 at 100 uM after 30 mins using ethidium bromide staining by agarose gel electrophoresis. The gist of the method: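 A mix of 100 ng supercoiled pBR322 and 1 unit recombinant human topo I, with or without compound, was held 30 min at 37 °C. Buffer was 10 mM Tris-HCl pH 7.9, 150 mM NaCl, 0.1% BSA, 1 mM spermidine and 5% glycerol. A sarcosyl stop solution ended the reaction. Products ran on 1% agarose in TAE at 15 V for 7 h, were stained with ethidium bromide and quantitated under UV.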

The next assay relates to T47D. Briefly: Cytotoxicity against human T47D cells after 4 days by CCK-8 assay. The class given is functional, cell-based. The note with it: 96 h. The gist of the method:
as §2

The next assay has as its system DU-145. Briefly: Cytotoxicity against human DU145 cells after 4 days by CCK-8 assay. As to conditions: DU-145, 96 h. The assay is classed as functional, cell-based. Put shortly: as §2
Assay [4] is described as follows: Cytotoxicity against human HCT15 cells […] by CCK-8 assay. The class given is functional, cell-based. The note with it: HCT-15. The gist of the method: as §2

Where a name gives a salt, the structure may show the parent alone.

Sequence of DNA topoisomerase 2-alpha (Homo sapiens) (P11388 whole entry): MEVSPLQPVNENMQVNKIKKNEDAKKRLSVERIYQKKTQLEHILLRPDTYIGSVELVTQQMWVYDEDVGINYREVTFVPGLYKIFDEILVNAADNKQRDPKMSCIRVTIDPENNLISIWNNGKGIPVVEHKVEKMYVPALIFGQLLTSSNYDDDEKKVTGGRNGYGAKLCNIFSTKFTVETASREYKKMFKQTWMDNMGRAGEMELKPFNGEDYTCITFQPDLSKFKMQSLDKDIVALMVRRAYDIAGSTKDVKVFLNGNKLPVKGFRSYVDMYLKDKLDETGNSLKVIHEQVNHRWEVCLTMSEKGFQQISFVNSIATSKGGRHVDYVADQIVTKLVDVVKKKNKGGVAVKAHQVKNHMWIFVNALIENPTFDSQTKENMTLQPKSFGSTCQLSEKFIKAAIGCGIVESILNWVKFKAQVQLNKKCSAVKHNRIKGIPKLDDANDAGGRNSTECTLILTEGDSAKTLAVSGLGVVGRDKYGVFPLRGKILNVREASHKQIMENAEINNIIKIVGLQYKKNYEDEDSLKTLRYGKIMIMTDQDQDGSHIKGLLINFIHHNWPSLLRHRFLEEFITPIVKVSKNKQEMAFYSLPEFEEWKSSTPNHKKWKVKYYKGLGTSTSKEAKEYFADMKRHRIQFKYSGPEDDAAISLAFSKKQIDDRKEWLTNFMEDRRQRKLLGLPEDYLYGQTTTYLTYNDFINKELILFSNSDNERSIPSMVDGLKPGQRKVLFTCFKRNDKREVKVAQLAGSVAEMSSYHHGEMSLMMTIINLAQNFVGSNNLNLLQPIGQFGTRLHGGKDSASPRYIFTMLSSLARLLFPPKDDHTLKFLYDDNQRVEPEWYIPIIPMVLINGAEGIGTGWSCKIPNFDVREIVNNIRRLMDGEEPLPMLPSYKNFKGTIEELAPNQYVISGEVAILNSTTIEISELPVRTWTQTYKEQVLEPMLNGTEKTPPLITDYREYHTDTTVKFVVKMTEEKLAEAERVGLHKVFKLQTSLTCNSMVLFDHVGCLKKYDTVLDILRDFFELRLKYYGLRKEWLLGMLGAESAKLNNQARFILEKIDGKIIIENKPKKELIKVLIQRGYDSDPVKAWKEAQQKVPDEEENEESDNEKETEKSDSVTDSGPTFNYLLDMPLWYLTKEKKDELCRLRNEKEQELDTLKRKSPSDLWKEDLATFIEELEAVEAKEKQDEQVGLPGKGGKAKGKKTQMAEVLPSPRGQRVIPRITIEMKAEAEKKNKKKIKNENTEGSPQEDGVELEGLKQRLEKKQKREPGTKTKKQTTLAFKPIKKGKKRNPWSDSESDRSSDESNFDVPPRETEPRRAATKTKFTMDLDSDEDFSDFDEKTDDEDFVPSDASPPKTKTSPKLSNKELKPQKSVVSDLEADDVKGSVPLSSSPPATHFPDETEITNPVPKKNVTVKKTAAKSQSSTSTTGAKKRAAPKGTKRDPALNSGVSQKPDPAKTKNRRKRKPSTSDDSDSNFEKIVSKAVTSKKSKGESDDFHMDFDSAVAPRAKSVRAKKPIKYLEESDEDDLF

As for `Oc1ccc(-c2cc(-c3cccc(O)c3)nc(-c3cccc(O)c3)c2)cc1`, the values for the inhibition in assay [1], in assay [2] and in assay [3] were 100%, 9.6% and 0%, respectively. The IC50 (as a rule, the concentration at which inhibition is half-maximal) was determined as 0.73 µM with HEK293, 2.23 µM in the assay with T47D, 1.76 µM with DU-145 and 3.81 µM in assay [4].
For the compound `Oc1ccc(-c2cc(-c3ccc(O)cc3)nc(-c3ccc(O)cc3)c2)cc1`, the inhibition (as a rule, the share of the control response that was lost under treatment) came out at 79.1% in assay [1], 7.9% in assay [2] and 3.8% in assay [3]. In addition, the IC50 with HEK293 came to 0.79 µM; in the assay with T47D, 4.27 µM; in the assay with DU-145 it was 3.16 µM; in assay [4] it was 5.12 µM.
`Oc1cccc(-c2cc(-c3cccc(O)c3)nc(-c3cccc(O)c3)c2)c1`: the values for the inhibition in assay [1], in assay [2] and in assay [3] were 100%, 8.3% and 0%, respectively. The IC50 in the assay with HEK293 was determined as 0.74 µM; in the assay with T47D it was 2.05 µM; with DU-145, 4.04 µM; in assay [4], 3.95 µM.
Regarding `CC[C@@]1(O)C(=O)OCc2c1cc1n(c2=O)Cc2cc3ccccc3nc2-1` [CAMPTOTHECIN], the values for the IC50 (with HEK293; with T47D; in assay [4]) were 0.28 µM, 0.75 µM and 1.98 µM, respectively.
In the case of `Oc1ccc(-c2cc(-c3cccc(O)c3)cc(-c3cccc(O)c3)n2)cc1`, the inhibition in assay [1] was 100%; in assay [2], 3.7%; in assay [3], 0%. Moreover, the IC50 was 1.56 µM in the assay with HEK293, 3.92 µM with T47D, 1.94 µM in the assay with DU-145 and 3.09 µM in assay [4].
Consider `Oc1ccc(-c2cc(-c3ccccc3O)cc(-c3ccccc3O)n2)cc1`, for which the inhibition in assay [1] amounted to 77.6%; in assay [2] it was 21.3%; in assay [3], 0.3%. The IC50 turned out to be 6.99 µM with HEK293, 0.96 µM with T47D, 0.36 µM in the assay on DU-145 and 8.24 µM in assay [4].
For `Oc1ccc(-c2cc(-c3ccccc3O)cc(-c3cccc(O)c3)n2)cc1`, the values for the inhibition in assay [1], in assay [2] and in assay [3] were 92.2%, 7.4% and 0%, respectively. Also, the IC50 in the assay with HEK293 came to 5.65 µM; in the assay on T47D it was 0.65 µM; in the assay with DU-145 it was 5.37 µM; in assay [4], 4.85 µM.
`COc1cc([C@@H]2c3cc4c(cc3[C@@H](O[C@@H]3O[C@@H]5CO[C@@H](C)O[C@H]5[C@H](O)[C@H]3O)[C@H]3COC(=O)[C@H]23)OCO4)cc(OC)c1O` [ETOPOSIDE]: the results for the IC50 (with HEK293; in the assay with T47D; in assay [4]) were 1.04 µM, 8.74 µM and 7.74 µM, respectively.
With `Oc1cccc(-c2cc(-c3ccccc3O)cc(-c3ccccc3O)n2)c1`, the inhibition in assay [1] came to 87.9%; in assay [2], 6.6%; in assay [3], 0%. The IC50 stood at 0.73 µM with HEK293, 5.76 µM with T47D, 3.98 µM with DU-145 and 3.39 µM in assay [4].
For `Oc1cccc(-c2cc(-c3cccc(O)c3)nc(-c3ccccc3O)c2)c1`, the inhibition in assay [1] is 11.3%; in assay [3], 1.9%. In addition, the IC50 (in the assay on HEK293; in the assay with T47D; with DU-145; in assay [4]) was greater than 50 µM each time.
Regarding `Oc1ccc(-c2cc(-c3ccccc3O)cc(-c3ccc(O)cc3)n2)cc1`, the inhibition stood at 100% in assay [1], 5.4% in assay [2] and 0.4% in assay [3]. In addition, the IC50 in the assay on HEK293 is 0.78 µM; in the assay on T47D, 5.35 µM; in the assay with DU-145 it was 0.98 µM; in assay [4] it was 1.92 µM.
For `Oc1cccc(-c2cc(-c3ccccc3O)cc(-c3cccc(O)c3)n2)c1`, the inhibition worked out at 100% in assay [1], 9.3% in assay [2] and 0% in assay [3]. Besides, the IC50 in the assay with HEK293 is 0.13 µM; with T47D, 4.57 µM; in the assay with DU-145, greater than 50 µM; in assay [4], 5.15 µM.
In the case of `Oc1ccc(-c2cc(-c3cccc(O)c3)cc(-c3ccc(O)cc3)n2)cc1`, the values for the inhibition in assay [1], in assay [2] and in assay [3] were 90.1%, 48.2% and 0%, respectively. Moreover, the IC50 was greater than 50 µM in the assay on HEK293, 4.07 µM in the assay with T47D, 1.4 µM in the assay on DU-145 and greater than 50 µM in assay [4].
Regarding `COc1cccc2c1C(=O)c1c(O)c3c(c(O)c1C2=O)C[C@@](O)(C(=O)CO)C[C@@H]3O[C@H]1C[C@H](N)[C@H](O)[C@H](C)O1` [DOXORUBICIN HYDROCHLORIDE], the IC50 in the assay with HEK293 came out at 1.22 µM; in the assay on T47D, 3.12 µM; in the assay with DU-145 it was 3.89 µM.
As for `Oc1ccc(-c2cc(-c3cccc(O)c3)cc(-c3ccccc3O)n2)cc1`, the inhibition in assay [1] was 31.3%; in assay [2], 1.6%; in assay [3], 8.4%. For the same compound, the IC50 (in the assay on HEK293; in the assay with T47D; with DU-145; in assay [4]) was greater than 50 µM in each case.
Take `Oc1ccc(-c2cc(-c3ccc(O)cc3)nc(-c3ccccc3O)c2)cc1`: the inhibition in assay [1] was 44%; in assay [2], 1.8%; in assay [3] it was 0%. Also, the IC50 with HEK293 was 26.3 µM; with T47D it was greater than 50 µM; in the assay with DU-145, greater than 50 µM; in assay [4], greater than 50 µM.
Take `Oc1ccc(-c2cc(-c3ccc(O)cc3)nc(-c3cccc(O)c3)c2)cc1`: the inhibition in assay [1] is 100%; in assay [2] it was 15.8%; in assay [3], 0%. Further, the IC50 came to 0.84 µM in the assay with HEK293, 4.47 µM in the assay on T47D, 5.8 µM in the assay with DU-145 and 3.52 µM in assay [4].
Consider `Oc1ccc(-c2cc(-c3cccc(O)c3)nc(-c3ccccc3O)c2)cc1`, for which the inhibition in assay [1] stood at 80.6%; in assay [2], 38.5%; in assay [3], 1.5%. Further, the IC50 turned out to be 7.42 µM with HEK293, 4.81 µM with T47D, 3.42 µM in the assay with DU-145 and 5.83 µM in assay [4].
For the compound `Oc1ccc(-c2cc(-c3ccccc3O)nc(-c3ccccc3O)c2)cc1`, the inhibition in assay [1] came to 46.9%; in assay [2], 2.9%; in assay [3], 3.7%. Besides, the IC50 was greater than 50 µM in the assay on HEK293, 18.3 µM with T47D, greater than 50 µM in the assay on DU-145 and greater than 50 µM in assay [4].
As to `Oc1cccc(-c2cc(-c3ccccc3O)nc(-c3ccccc3O)c2)c1`, the inhibition in assay [1] came to 99.4%; in assay [2], 7.1%; in assay [3] it was 4.9%. Moreover, the IC50 came to 0.08 µM in the assay with HEK293, 3.42 µM in the assay on T47D, 5.4 µM with DU-145 and 5.02 µM in assay [4].
Turning to `Oc1ccccc1-c1cc(-c2ccccc2O)nc(-c2ccccc2O)c1`, the figures for the inhibition in assay [1], in assay [2] and in assay [3] were 95.1%, 10.1% and 0%, respectively. The IC50 turned out to be 0.14 µM in the assay with HEK293, 2.51 µM in the assay with T47D, 5.04 µM in the assay on DU-145 and 2.18 µM in assay [4].

The values are drawn from ChEMBL document CHEMBL3352155, “Synthesis, antitumor activity, and structure-activity relationship study of trihydroxylated 2,4,6-triphenyl pyridines as potent and selective topoisomerase II inhibitors” (Eur J Med Chem, 2014).
